Columns and labels:
[1] = biological target: T1, Histone deacetylase 8 (Homo sapiens) (UniProt Q9BY41); test: Ratio of SAHA Kd to compound Kd for recombinant human HDAC8
T1 sequence (whole entry): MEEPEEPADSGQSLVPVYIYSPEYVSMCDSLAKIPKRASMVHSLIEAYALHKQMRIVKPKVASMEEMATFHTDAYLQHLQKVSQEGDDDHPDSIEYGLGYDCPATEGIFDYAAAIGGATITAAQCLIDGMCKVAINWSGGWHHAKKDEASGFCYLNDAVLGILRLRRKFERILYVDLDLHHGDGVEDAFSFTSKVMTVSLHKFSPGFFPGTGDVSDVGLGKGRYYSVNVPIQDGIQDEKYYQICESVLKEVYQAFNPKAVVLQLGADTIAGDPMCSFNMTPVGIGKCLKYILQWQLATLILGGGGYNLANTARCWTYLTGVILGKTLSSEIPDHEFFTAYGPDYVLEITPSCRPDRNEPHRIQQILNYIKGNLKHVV

[2] = biological target: T2, Protein deacetylase HDAC6 (Homo sapiens, UniProt Q9UBN7); test: Inhibition of recombinant human HDAC6 using Boc-L-Lys(acetyl)-MCA as substrate by fluorogenic enzymatic assay
T2 sequence (Q9UBN7 whole entry): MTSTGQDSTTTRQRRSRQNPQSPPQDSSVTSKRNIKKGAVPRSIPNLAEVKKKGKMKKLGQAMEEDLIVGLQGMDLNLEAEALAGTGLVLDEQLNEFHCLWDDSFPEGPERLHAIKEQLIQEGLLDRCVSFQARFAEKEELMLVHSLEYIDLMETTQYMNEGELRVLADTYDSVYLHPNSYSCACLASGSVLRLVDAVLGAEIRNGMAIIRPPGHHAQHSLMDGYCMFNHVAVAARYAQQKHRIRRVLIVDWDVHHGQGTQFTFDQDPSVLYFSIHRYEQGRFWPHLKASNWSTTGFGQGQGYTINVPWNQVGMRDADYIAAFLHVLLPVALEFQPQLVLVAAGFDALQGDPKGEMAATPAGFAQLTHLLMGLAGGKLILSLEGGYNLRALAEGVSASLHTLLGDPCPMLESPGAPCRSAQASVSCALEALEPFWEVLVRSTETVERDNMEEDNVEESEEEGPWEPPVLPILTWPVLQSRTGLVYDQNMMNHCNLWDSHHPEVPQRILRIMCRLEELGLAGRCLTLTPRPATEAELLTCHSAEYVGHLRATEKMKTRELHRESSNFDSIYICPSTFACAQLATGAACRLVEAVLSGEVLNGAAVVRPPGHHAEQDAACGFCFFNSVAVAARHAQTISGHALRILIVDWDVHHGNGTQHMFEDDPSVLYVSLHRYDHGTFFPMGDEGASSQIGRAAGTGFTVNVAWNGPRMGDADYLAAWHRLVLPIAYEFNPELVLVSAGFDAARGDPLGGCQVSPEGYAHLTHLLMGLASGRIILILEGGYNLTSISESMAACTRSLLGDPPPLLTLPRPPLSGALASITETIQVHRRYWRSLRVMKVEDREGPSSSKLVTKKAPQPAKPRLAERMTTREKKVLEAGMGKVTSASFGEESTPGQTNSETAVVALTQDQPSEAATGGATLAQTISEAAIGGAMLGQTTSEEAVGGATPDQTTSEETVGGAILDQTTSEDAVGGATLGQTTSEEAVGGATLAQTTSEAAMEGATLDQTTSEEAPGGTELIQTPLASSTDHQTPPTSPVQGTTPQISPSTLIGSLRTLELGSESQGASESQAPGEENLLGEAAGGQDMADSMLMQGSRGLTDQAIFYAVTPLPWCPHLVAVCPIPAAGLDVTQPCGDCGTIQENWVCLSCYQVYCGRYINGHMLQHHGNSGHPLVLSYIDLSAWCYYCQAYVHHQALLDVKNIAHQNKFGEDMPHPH

Histone deacetylase 1 = Histone deacetylase 1 (Homo sapiens, UniProt Q13547); test: Inhibition of recombinant human HDAC1 using Boc-L-Lys(acetyl)-MCA as substrate by fluorogenic enzymatic assay
Histone deacetylase 8 = biological target: T3, Histone deacetylase 8 (Homo sapiens, UniProt Q9BY41); test: Inhibition of recombinant human HDAC8 using Boc-L-Lys(trifluoroacetyl)-MCA as substrate by fluorogenic enzymatic assay
T3 sequence (Q9BY41 whole entry): T1 sequence (whole entry)

[3] = biological target: T4, Histone deacetylase-like amidohydrolase (Alcaligenes sp. (strain DSM 11172) (Bordetella sp. (strain FB188)), UniProt Q70I53); test: Inhibition of Bordetella FB188 HDAH using Boc-L-Lys(acetyl)-MCA as substrate by fluorogenic enzymatic assay
T4 sequence (Q70I53 whole entry): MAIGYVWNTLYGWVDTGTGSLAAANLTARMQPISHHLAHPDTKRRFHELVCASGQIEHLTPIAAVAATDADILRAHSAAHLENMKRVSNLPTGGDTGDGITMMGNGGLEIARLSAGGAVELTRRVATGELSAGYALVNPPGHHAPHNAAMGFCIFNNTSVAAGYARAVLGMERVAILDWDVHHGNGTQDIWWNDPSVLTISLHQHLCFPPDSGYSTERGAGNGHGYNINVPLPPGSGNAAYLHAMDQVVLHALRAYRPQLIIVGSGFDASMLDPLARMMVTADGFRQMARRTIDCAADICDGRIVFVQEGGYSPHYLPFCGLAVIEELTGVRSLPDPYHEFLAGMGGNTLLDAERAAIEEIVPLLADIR

Histone deacetylase [4] = test: Inhibition of HDAC in human K562 cells using Boc-L-Lys(trifluoroacetyl)-MCA as substrate by fluorogenic cellular assay; format: cell-based
Method in brief: (§1)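 K562 cells were grown in RPMI with 10% FCS, L-glutamine and gentamycin, then pelleted. Lysis in 50 mM Tris–HCl pH 8.5, 1 M NaCl, 1 mM MgCl₂, Triton X-100 (up to 5× pellet volume), 2 h at 37 °C. The diluted lysate replaces recombinant enzyme in the two-step fluorogenic trypsin-coupled assay with substrate at 20 µM final. Read-out is AMC fluorescence (ex 390, em 460 nm), giving IC50.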

Histone deacetylase 7 = biological target: T5, Histone deacetylase 7 (Homo sapiens, UniProt Q8WUI4); test: Inhibition of recombinant human HDAC7 using Boc-L-Lys(trifluoroacetyl)-MCA as substrate by fluorogenic enzymatic assay
T5 sequence (Q8WUI4 whole entry): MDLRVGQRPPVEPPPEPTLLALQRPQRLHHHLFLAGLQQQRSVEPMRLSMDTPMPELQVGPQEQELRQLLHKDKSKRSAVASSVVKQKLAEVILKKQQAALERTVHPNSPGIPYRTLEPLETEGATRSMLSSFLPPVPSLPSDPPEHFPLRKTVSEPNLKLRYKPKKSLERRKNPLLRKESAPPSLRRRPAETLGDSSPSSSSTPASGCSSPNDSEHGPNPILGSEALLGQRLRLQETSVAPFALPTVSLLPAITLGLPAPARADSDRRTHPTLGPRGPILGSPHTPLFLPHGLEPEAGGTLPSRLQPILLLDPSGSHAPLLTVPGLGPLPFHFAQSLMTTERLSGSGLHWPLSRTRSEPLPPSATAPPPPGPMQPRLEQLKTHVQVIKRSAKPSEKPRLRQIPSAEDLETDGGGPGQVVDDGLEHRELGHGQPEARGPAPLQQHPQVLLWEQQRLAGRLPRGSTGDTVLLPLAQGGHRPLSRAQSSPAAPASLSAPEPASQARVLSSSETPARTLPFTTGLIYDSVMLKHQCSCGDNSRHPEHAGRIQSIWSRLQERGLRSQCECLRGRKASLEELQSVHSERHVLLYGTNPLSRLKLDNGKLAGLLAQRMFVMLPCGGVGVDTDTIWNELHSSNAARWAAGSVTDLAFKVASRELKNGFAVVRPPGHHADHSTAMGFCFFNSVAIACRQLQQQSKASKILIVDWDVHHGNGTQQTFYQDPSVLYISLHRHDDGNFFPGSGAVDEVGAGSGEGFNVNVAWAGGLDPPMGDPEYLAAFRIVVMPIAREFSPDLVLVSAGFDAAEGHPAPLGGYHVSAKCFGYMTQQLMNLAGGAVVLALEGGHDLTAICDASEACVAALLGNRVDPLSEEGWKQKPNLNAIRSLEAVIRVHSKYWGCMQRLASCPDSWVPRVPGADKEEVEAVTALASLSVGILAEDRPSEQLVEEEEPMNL

[5] = biological target: T6, Histone deacetylase 7 (Homo sapiens) (UniProt Q8WUI4); test: Ratio of SAHA Kd to compound Kd for recombinant human HDAC7
T6 sequence (whole entry): T5 sequence (Q8WUI4 whole entry)

Histone deacetylase [6] = test: Inhibition of HDAC in human K562 cells using Boc-L-Lys(acetyl)-MCA as substrate by fluorogenic cellular assay; format: cell-based; method in brief: as §1

Sequence of Histone deacetylase 1 (Q13547 whole entry): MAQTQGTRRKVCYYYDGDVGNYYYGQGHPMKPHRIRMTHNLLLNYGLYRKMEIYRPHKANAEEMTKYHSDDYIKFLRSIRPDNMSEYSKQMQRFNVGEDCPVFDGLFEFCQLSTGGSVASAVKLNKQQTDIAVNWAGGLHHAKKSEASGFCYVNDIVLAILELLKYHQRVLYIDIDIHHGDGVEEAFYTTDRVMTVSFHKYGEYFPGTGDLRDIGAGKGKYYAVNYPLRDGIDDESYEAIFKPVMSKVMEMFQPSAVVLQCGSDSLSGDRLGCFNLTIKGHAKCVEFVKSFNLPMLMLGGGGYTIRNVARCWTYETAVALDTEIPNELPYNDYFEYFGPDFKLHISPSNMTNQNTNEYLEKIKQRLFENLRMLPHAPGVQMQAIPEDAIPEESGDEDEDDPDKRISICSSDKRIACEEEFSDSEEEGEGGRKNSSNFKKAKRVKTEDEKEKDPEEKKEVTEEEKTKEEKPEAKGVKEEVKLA

Compound	Ratio [1]	Kd [2]	Kd (Histone deacetylase 1)	Kd (Histone deacetylase 8)	Kd [3]	IC50 (Histone deacetylase [4])	Kd (Histone deacetylase 7)	Ratio [5]	IC50 (Histone deacetylase [6])
O=C(NO)C(F)(F)C(F)(F)C(F)(F)C(F)(F)C(F)(F)C(F)(F)C(=O)Nc1nc(-c2ccccc2)cs1	2	5.4 µM	2.6 µM	1.5 µM	2.2 µM	14 µM	1.4 µM	25	30 µM
O=C(NO)C(F)(F)C(F)(F)C(F)(F)C(F)(F)C(F)(F)C(F)(F)C(=O)Nc1ccccc1	–	11 µM	29 µM	17 µM	0.54 µM	49 µM	11 µM	3	> 50 µM
